Laboratory results published in ChEMBL document CHEMBL1121415, “Inhibition of histamine-induced gastric secretion by flavone-6-carboxylic acids” (1980).
Where “and” joins values, the source holds several entries; their conditions need not be identical. Equal values may be shown once.

What was measured:
Assay type in all cases: functional
[1] = tested on: Rattus norvegicus; assay: Inhibition of histamine-induced gastric acid secretion in the rat following 80 mg/kg s.c. administration.; conditions: Stomach, sc
Outline: (§1)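 Compound was given subcutaneously at 1 mL/kg to 48-h-fasted rats in groups of 10; controls received saline. Pylorus ligation under ether followed 30 min later. Histamine 2.5 mg/kg sc was given at 15-min intervals for 3 h. Gastric juice was titrated with 0.02 N NaOH to pH 7.0 to give total acid output, expressed as % mean inhibition vs controls, with ANOVA.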

[2] = tested on: Rattus norvegicus; assay: The compound was tested for its ability to inhibit histamine-induced gastric acid secretion in the rat at a dose of 70 mg/kg, sc; conditions: Stomach, route subcutaneous; outline: as §1
[3] = tested on: Rattus norvegicus; assay: The compound was tested for its ability to inhibit histamine-induced gastric acid secretion in the rat at a dose of 76 mg/kg, sc; conditions: Stomach, route subcutaneous; outline: as §1
[4] = tested on: Rattus norvegicus; assay: % inhibition in total acid secretion when tested orally in rat ligated stomach preparation at 100 mg/kg peroral dose; conditions: route oral
Outline: (§2)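 Rats fasted 48 h with water ad libitum, in groups of 10, were dosed orally by gavage at 1 mL/kg; controls received saline. After 30 min, under ether, the pylorus was ligated. Histamine 2.5 mg/kg sc was given right after surgery and every 15 min for 3 h. Gastric juice was titrated with 0.02 N NaOH to pH 7.0 ± 0.1 as mequiv H+/100 g. Mean % inhibition vs controls was tested by ANOVA.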

[5] = tested on: Rattus norvegicus; assay: % inhibition in total acid secretion when tested orally in rat ligated stomach preparation at 200 mg/kg peroral dose; conditions: route oral; outline: as §2
[6] = tested on: Rattus norvegicus; assay: Determined as […] and at 150 mg/kg peroral dose; conditions: route oral; outline: as §2
[7] = tested on: Rattus norvegicus; assay: Determined as […] and at 200 mg/kg peroral dose; conditions: route oral; outline: as §2
[8] = tested on: Rattus norvegicus; assay: Determined as […] and at 50 mg/kg peroral dose; conditions: route oral; outline: as §2
[9] = tested on: Rattus norvegicus; assay: Gastric juice volume when tested orally in rat ligated stomach preparation at 100 mg/kg peroral dose; conditions: route oral
Outline: (§3)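 Orally gavaged rats (1 mL/kg; saline controls; 48-h fast, groups of 10) had pylorus ligation under ether 30 min post-dose. They then received histamine 2.5 mg/kg sc every 15 min for 3 h. At sacrifice, stomach contents were aspirated and the gastric juice volume in mL was recorded. Results are given as mean ± SD.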

[10] = tested on: Rattus norvegicus; assay: Gastric juice volume when tested orally in rat ligated stomach preparation at 150 mg/kg peroral dose; conditions: route oral; outline: as §3
[11] = tested on: Rattus norvegicus; assay: Gastric juice volume when tested orally in rat ligated stomach preparation at 200 mg/kg peroral dose; conditions: route oral; outline: as §3
[12] = tested on: Rattus norvegicus; assay: Gastric juice volume when tested orally in rat ligated stomach preparation at 50 mg/kg peroral dose; conditions: route oral; outline: as §3
[13] = tested on: Rattus norvegicus; assay: Determined as […] and at 100 mg/kg peroral dose; conditions: route oral; outline: as §2
[14] = tested on: Rattus norvegicus; assay: The compound was tested for its ability to inhibit histamine-induced gastric acid secretion in the rat at a dose of 60 mg/kg, sc; conditions: Stomach, route subcutaneous; outline: as §1
[15] = tested on: Rattus norvegicus; assay: The compound was tested for its ability to inhibit histamine-induced gastric acid secretion in the rat at a dose of 66 mg/kg, sc; conditions: Stomach, route subcutaneous; outline: as §1
[16] = tested on: Rattus norvegicus; assay: The compound was tested for its ability to inhibit histamine-induced gastric acid secretion in the rat at a dose of 90 mg/kg, sc; conditions: Stomach, route subcutaneous; outline: as §1
[17] = tested on: Rattus norvegicus; assay: % inhibition in total acid secretion when tested orally in rat ligated stomach preparation at 150 mg/kg peroral dose; conditions: route oral; outline: as §2
[18] = tested on: Rattus norvegicus; assay: % inhibition in total acid secretion when tested orally in rat ligated stomach preparation at 75 mg/kg peroral dose; conditions: route oral; outline: as §2
[19] = tested on: Rattus norvegicus; assay: Determined as […] and at 75 mg/kg peroral dose; conditions: route oral; outline: as §2
[20] = tested on: Rattus norvegicus; assay: Gastric juice volume when tested orally in rat ligated stomach preparation at 75 mg/kg peroral dose; conditions: route oral; outline: as §3

Structure (SMILES): COc1ccc(-c2oc3ccc(C(=O)O)cc3c(=O)c2OC)cc1
- inhibition in vivo at 80 mg/kg [1]: 22%

Structure (SMILES): CS(=O)(=O)c1ccc(-c2cc(=O)c3cc(C(=O)O)ccc3o2)cc1
- inhibition in vivo at 70 mg/kg [2]: 41%

Structure (SMILES): CC(C)c1ccc(-c2oc3ccc(C(=O)O)cc3c(=O)c2O)cc1
- inhibition in vivo at 80 mg/kg [1]: 24%

Structure (SMILES): O=C(O)c1ccc2oc(-c3ccccc3Br)c(O)c(=O)c2c1
- inhibition in vivo at 80 mg/kg [1]: 22%

Structure (SMILES): CCCCCCOc1ccc(-c2oc3ccc(C(=O)O)cc3c(=O)c2OC)cc1
- inhibition in vivo at 76 mg/kg [3]: -12%

Structure (SMILES): CCCCCCc1ccc(-c2cc(=O)c3cc(C(=O)O)ccc3o2)cc1
- inhibition in vivo at 80 mg/kg [1]: 2%

Structure (SMILES): Cc1ccc(-c2oc3ccc(C(=O)O)cc3c(=O)c2OC(C)C)cc1
- inhibition in vivo at 80 mg/kg [1]: 8%

Structure (SMILES): O=C(O)c1ccc2oc(-c3ccc(Cl)cc3)c(O)c(=O)c2c1
- inhibition in vivo at 80 mg/kg [1]: -19%

Structure (SMILES): COc1ccc(-c2oc3ccc(C(=O)O)cc3c(=O)c2O)cc1
- inhibition in vivo at 80 mg/kg [1]: 24%

Structure (SMILES): O=C(O)c1ccc(-c2oc3ccc(C(=O)O)cc3c(=O)c2O)cc1
- inhibition in vivo at 80 mg/kg [1]: 23%

Structure (SMILES): COc1ccc(-c2oc3ccc(C(=O)O)cc3c(=O)c2OC(C)C)cc1
- Inhibition [4]: 4% and 9%
- Inhibition [5]: 34% and 59%
- inhibition in vivo at 80 mg/kg [1]: 35%
- mequiv of HCl [6]: 0.161
- mequiv of HCl [7]: 0.101
- mequiv of HCl [8]: 0.238
- Volume [9]: 5.16 mL
- Volume [10]: 4.8 mL
- Volume [11]: 3.68 mL
- Volume [12]: 5.13 mL
- mequiv of HCl [13]: 0.226

Structure (SMILES): COc1c(-c2ccc(Cl)cc2)oc2ccc(C(=O)O)cc2c1=O
- inhibition in vivo at 80 mg/kg [1]: 34%

Structure (SMILES): COc1ccc(-c2cc(=O)c3cc(C(=O)O)ccc3o2)cc1
- inhibition in vivo at 80 mg/kg [1]: 13%

Structure (SMILES): Cc1ccc(-c2oc3ccc(C(=O)O)cc3c(=O)c2O)cc1
- inhibition in vivo at 80 mg/kg [1]: -6%

Structure (SMILES): CCOc1ccc(-c2oc3ccc(C(=O)O)cc3c(=O)c2OC(C)C)cc1
- inhibition in vivo at 60 mg/kg [14]: 18%

Structure (SMILES): Cc1ccccc1-c1oc2ccc(C(=O)O)cc2c(=O)c1O
- inhibition in vivo at 80 mg/kg [1]: 15%

Structure (SMILES): O=C(O)c1ccc2oc(-c3ccc(F)cc3)cc(=O)c2c1
- inhibition in vivo at 80 mg/kg [1]: 21%

Structure (SMILES): CC(C)Oc1c(-c2ccc(C(C)C)cc2)oc2ccc(C(=O)O)cc2c1=O
- inhibition in vivo at 80 mg/kg [1]: 20%

Structure (SMILES): COc1c(-c2ccc(F)cc2)oc2ccc(C(=O)O)cc2c1=O
- inhibition in vivo at 70 mg/kg [2]: 4%

Structure (SMILES): COc1c(-c2ccc(C)cc2)oc2ccc(C(=O)O)cc2c1=O
- inhibition in vivo at 80 mg/kg [1]: 4%

Structure (SMILES): COc1cccc(-c2oc3ccc(C(=O)O)cc3c(=O)c2OC(C)C)c1
- inhibition in vivo at 66 mg/kg [15]: 12%

Structure (SMILES): CC(C)c1ccc(-c2cc(=O)c3cc(C(=O)O)ccc3o2)cc1
- inhibition in vivo at 80 mg/kg [1]: 19%

Structure (SMILES): CCCCCCOc1ccc(-c2oc3ccc(C(=O)O)cc3c(=O)c2O)cc1
- inhibition in vivo at 80 mg/kg [1]: -11%

Structure (SMILES): COc1cc(-c2oc3ccc(C(=O)O)cc3c(=O)c2O)cc(OC)c1OC
- inhibition in vivo at 80 mg/kg [1]: 24%

Structure (SMILES): COc1c(-c2ccc(C(C)C)cc2)oc2ccc(C(=O)O)cc2c1=O
- inhibition in vivo at 80 mg/kg [1]: 18%

Structure (SMILES): C/N=C(\S)NCCCCc1c[nH]cn1 [BURIMAMIDE]
- inhibition in vivo at 90 mg/kg [16]: 49%

Structure (SMILES): CNC(=S)NCCSCc1[nH]cnc1C [METIAMIDE]
- inhibition in vivo at 150 mg/kg [17]: 76%
- inhibition in vivo at 75 mg/kg [18]: 46%
- mequiv of HCl [6]: 0.064
- mequiv of HCl [19]: 0.148
- Volume [10]: 1.7 mL
- Volume [20]: 2.99 mL
